Assay results published in ChEMBL document CHEMBL5724801, “EUbOPEN Chemogenomics Library - Multiplex” (2024).
Where “and” joins values, the source holds several entries; their conditions need not be identical. Equal values may be shown once.

Tested on: U2OS
Assay: Multiplex assay against U2OS
Format: toxicity, cell-based
Conditions: human
Method in brief: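 Cells stained live at seeding with Hoechst33342, BioTracker Green Microtubule Cytoskeleton Dye, MitoTracker Red and Annexin V Alexa Fluor 680 were imaged on a CQ1 microscope at 37°C and 5% CO2 after compound addition. Their classification by CellPathfinder machine-learning gating ran from Hoechst high-intensity objects versus normal cells, to healthy, pyknosed or fragmented nuclei among normal cells, to mitotic or apoptotic among pyknosed cells. Tubulin, mitochondrial-mass and membrane-permeability phenotypes are per cents of healthy-nucleus cells.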

[1] = 12 h, 1 µM, compound concentration 1 uM
[2] = 12 h, 10 µM, compound concentration 10 uM
[3] = 24 h, 1 µM, compound concentration 1 uM
[4] = 24 h, 10 µM, compound concentration 10 uM
[5] = 48 h, 1 µM, compound concentration 1 uM
[6] = 48 h, 10 µM, compound concentration 10 uM

## COC(c1ccccc1)(c1ccccc1)[C@H](Oc1nc(C)cc(C)n1)C(=O)O [AMBRISENTAN]
[1]
  Population Apoptotic (%): 95% and 100%
  Population Fragmented Nuclei (%): 26% and 21%
  Population Healthy Nuclei (%): 62% and 72%
  Population Hoechst High Intensity Objects (%): 2%
  Population Membrane Permeable-Phenotype (%): 3% and 8%
  Population Mitochondria Different-Phenotype (%): 0% and 3%
  Population Mitotic Cells (%): 4% and 0%
  Population Normal (%): 97%
  Population Pyknosed Nuclei (%): 10% and 5%
  Population Tubulin-Different-Phenotype (%): 1%
  Total Cell Count: 209 and 87
[2]
  Population Apoptotic (%): 61% and 100%
  Population Fragmented Nuclei (%): 28% and 19%
  Population Healthy Nuclei (%): 63% and 72%
  Population Hoechst High Intensity Objects (%): 2% and 0%
  Population Membrane Permeable-Phenotype (%): 4%
  Population Mitochondria Different-Phenotype (%): 2% and 0%
  Population Normal (%): 97% and 99%
  Population Pyknosed Nuclei (%): 7%
  Population Tubulin-Different-Phenotype (%): 1% and 0%
  Total Cell Count: 232 and 104
[3]
  Population Apoptotic (%): 95% and 100%
  Population Fragmented Nuclei (%): 27% and 23%
  Population Healthy Nuclei (%): 63% and 66%
  Population Hoechst High Intensity Objects (%): 0%
  Population Membrane Permeable-Phenotype (%): 4% and 1%
  Population Mitochondria Different-Phenotype (%): 1% and 2%
  Population Mitotic Cells (%): 4% and 0%
  Population Normal (%): 99%
  Population Pyknosed Nuclei (%): 8% and 10%
  Population Tubulin-Different-Phenotype (%): 1%
  Total Cell Count: 248 and 111
[4]
  Population Apoptotic (%): 84% and 80%
  Population Fragmented Nuclei (%): 25% and 13%
  Population Healthy Nuclei (%): 65% and 77%
  Population Hoechst High Intensity Objects (%): 1% and 0%
  Population Membrane Permeable-Phenotype (%): 7%
  Population Mitochondria Different-Phenotype (%): 2%
  Population Mitotic Cells (%): 16% and 20%
  Population Normal (%): 98% and 100%
  Population Pyknosed Nuclei (%): 9% and 8%
  Population Tubulin-Different-Phenotype (%): 3% and 5%
  Total Cell Count: 273 and 115
[5]
  Population Apoptotic (%): 89% and 93%
  Population Fragmented Nuclei (%): 17%
  Population Healthy Nuclei (%): 70% and 72%
  Population Hoechst High Intensity Objects (%): 2%
  Population Membrane Permeable-Phenotype (%): 2% and 0%
  Population Mitochondria Different-Phenotype (%): 1%
  Population Mitotic Cells (%): 10% and 6%
  Population Normal (%): 97%
  Population Pyknosed Nuclei (%): 11% and 10%
  Population Tubulin-Different-Phenotype (%): 0%
  Total Cell Count: 333 and 151
[6]
  Population Apoptotic (%): 87% and 81%
  Population Fragmented Nuclei (%): 21% and 13%
  Population Healthy Nuclei (%): 68% and 79%
  Population Hoechst High Intensity Objects (%): 3% and 0%
  Population Membrane Permeable-Phenotype (%): 4% and 2%
  Population Mitochondria Different-Phenotype (%): 2% and 0%
  Population Mitotic Cells (%): 12% and 18%
  Population Normal (%): 96% and 100%
  Population Pyknosed Nuclei (%): 10% and 6%
  Population Tubulin-Different-Phenotype (%): 3% and 2%
  Total Cell Count: 388 and 174

## CCc1cc2cc(NS(=O)(=O)c3ccc(C#N)cc3)ccc2n(CC)c1=O
[1]
  Population Apoptotic (%): 88% and 100%
  Population Fragmented Nuclei (%): 30% and 26%
  Population Healthy Nuclei (%): 60% and 70%
  Population Hoechst High Intensity Objects (%): 3% and 1%
  Population Membrane Permeable-Phenotype (%): 4% and 8%
  Population Mitochondria Different-Phenotype (%): 2%
  Population Mitotic Cells (%): 11% and 0%
  Population Normal (%): 96% and 98%
  Population Pyknosed Nuclei (%): 9% and 3%
  Population Tubulin-Different-Phenotype (%): 2% and 7%
  Total Cell Count: 286 and 113
[2]
  Population Apoptotic (%): 66% and 87%
  Population Fragmented Nuclei (%): 28% and 13%
  Population Healthy Nuclei (%): 64% and 80%
  Population Hoechst High Intensity Objects (%): 2%
  Population Membrane Permeable-Phenotype (%): 9% and 6%
  Population Mitochondria Different-Phenotype (%): 3%
  Population Mitotic Cells (%): 33% and 12%
  Population Normal (%): 97%
  Population Pyknosed Nuclei (%): 6% and 5%
  Population Tubulin-Different-Phenotype (%): 4%
  Total Cell Count: 220 and 139
[3]
  Population Apoptotic (%): 85% and 88%
  Population Fragmented Nuclei (%): 29% and 16%
  Population Healthy Nuclei (%): 61% and 75%
  Population Hoechst High Intensity Objects (%): 2% and 1%
  Population Membrane Permeable-Phenotype (%): 9% and 7%
  Population Mitochondria Different-Phenotype (%): 2% and 7%
  Population Mitotic Cells (%): 14% and 11%
  Population Normal (%): 97% and 98%
  Population Pyknosed Nuclei (%): 8% and 7%
  Population Tubulin-Different-Phenotype (%): 6% and 3%
  Total Cell Count: 335 and 126
[4]
  Population Apoptotic (%): 95% and 80%
  Population Fragmented Nuclei (%): 23% and 14%
  Population Healthy Nuclei (%): 67% and 79%
  Population Hoechst High Intensity Objects (%): 3%
  Population Membrane Permeable-Phenotype (%): 4% and 6%
  Population Mitochondria Different-Phenotype (%): 2%
  Population Normal (%): 96%
  Population Pyknosed Nuclei (%): 9% and 6%
  Population Tubulin-Different-Phenotype (%): 1% and 2%
  Total Cell Count: 263 and 159
[5]
  Population Apoptotic (%): 89% and 84%
  Population Fragmented Nuclei (%): 21% and 19%
  Population Healthy Nuclei (%): 70% and 73%
  Population Hoechst High Intensity Objects (%): 2% and 3%
  Population Membrane Permeable-Phenotype (%): 6%
  Population Mitochondria Different-Phenotype (%): 3% and 5%
  Population Mitotic Cells (%): 10% and 15%
  Population Normal (%): 97% and 96%
  Population Pyknosed Nuclei (%): 8% and 6%
  Population Tubulin-Different-Phenotype (%): 2% and 3%
  Total Cell Count: 450 and 192
[6]
  Population Apoptotic (%): 88% and 96%
  Population Fragmented Nuclei (%): 18% and 15%
  Population Healthy Nuclei (%): 72% and 73%
  Population Hoechst High Intensity Objects (%): 3% and 2%
  Population Membrane Permeable-Phenotype (%): 6% and 8%
  Population Mitochondria Different-Phenotype (%): 2% and 3%
  Population Mitotic Cells (%): 11% and 3%
  Population Normal (%): 96% and 97%
  Population Pyknosed Nuclei (%): 9% and 11%
  Population Tubulin-Different-Phenotype (%): 3% and 7%
  Total Cell Count: 387 and 248
